Test results: ChEMBL document CHEMBL4196230, “Design, Synthesis, and Blood-Brain Barrier Transport Study of Pyrilamine Derivatives as Histone Deacetylase Inhibitors” (ACS Med Chem Lett, 2018); call rule not given here

Experiments:
[1] = Substrate activity at PYSOCA in human CMEC/D3 cells assessed as transporter-mediated drug uptake clearance assessed per mg protein at 37degC; type: ADME, cell-based
How it was run: (§1)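 Uptake by hCMEC/D3 cells followed over time at 37 °C or 4 °C. Clearance was calculated from the initial linear slope, expressed per mg protein. Mean ± S.E., n = 4.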

[2] = Substrate activity at PYSOCA in human CMEC/D3 cells assessed as transporter-mediated drug uptake clearance assessed per mg protein at 4degC measured up to 10 mins; type: ADME, cell-based; how it was run: as §1
[3] = Substrate activity at PYSOCA in human CMEC/D3 cells assessed as transporter-mediated drug uptake measured for 2 mins at 37degC in presence of metabolic inhibitor NaN3; type: ADME, cell-based
How it was run: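 To deplete cellular ATP, hCMEC/D3 cells were pretreated with 0.1% NaN3 for 20 min. Uptake was then measured at 37 °C for 2 min. Mean ± S.E., n = 4.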

[4] = Substrate activity at PYSOCA in human CMEC/D3 cells assessed as transporter-mediated drug uptake measured for 2 mins at 37degC in presence of memantine; type: ADME, cell-based
PYSOCA = test: Substrate activity at PYSOCA in human CMEC/D3 cells assessed as Km for transporter-mediated drug uptake measured for 2 mins at 37degC; type: ADME, cell-based; conditions: hCMEC/D3 cells
How it was run: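 Uptake by hCMEC/D3 cells measured over a range of concentrations at 37 °C for 2 min. Km and Vmax were obtained by fitting to Eq. 1. Mean ± S.E., n = 4.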

Histone deacetylase 1 = Histone deacetylase 1 (Homo sapiens, UniProt Q13547); test: Inhibition of recombinant human C-terminal FLAG/His-tagged HDAC1 expressed in baculovirus infected Sf9 insect cells using HDAC substrate 3 measured after 30 mins by fluorescence assay
[5] = Substrate activity at PYSOCA in human CMEC/D3 cells assessed as transporter-mediated drug uptake measured for 2 mins at 37degC in presence of clonidine; type: ADME, cell-based
[6] = biological target: T1, Histone deacetylase 7 (Homo sapiens) (UniProt Q8WUI4); test: Inhibition of recombinant human HDAC7 (518 to end residues) expressed in baculovirus infected insect cells at 30 uM using HDAC class 2a substrate measured after 30 mins by fluorescence assay relative to control
T1 sequence (whole entry): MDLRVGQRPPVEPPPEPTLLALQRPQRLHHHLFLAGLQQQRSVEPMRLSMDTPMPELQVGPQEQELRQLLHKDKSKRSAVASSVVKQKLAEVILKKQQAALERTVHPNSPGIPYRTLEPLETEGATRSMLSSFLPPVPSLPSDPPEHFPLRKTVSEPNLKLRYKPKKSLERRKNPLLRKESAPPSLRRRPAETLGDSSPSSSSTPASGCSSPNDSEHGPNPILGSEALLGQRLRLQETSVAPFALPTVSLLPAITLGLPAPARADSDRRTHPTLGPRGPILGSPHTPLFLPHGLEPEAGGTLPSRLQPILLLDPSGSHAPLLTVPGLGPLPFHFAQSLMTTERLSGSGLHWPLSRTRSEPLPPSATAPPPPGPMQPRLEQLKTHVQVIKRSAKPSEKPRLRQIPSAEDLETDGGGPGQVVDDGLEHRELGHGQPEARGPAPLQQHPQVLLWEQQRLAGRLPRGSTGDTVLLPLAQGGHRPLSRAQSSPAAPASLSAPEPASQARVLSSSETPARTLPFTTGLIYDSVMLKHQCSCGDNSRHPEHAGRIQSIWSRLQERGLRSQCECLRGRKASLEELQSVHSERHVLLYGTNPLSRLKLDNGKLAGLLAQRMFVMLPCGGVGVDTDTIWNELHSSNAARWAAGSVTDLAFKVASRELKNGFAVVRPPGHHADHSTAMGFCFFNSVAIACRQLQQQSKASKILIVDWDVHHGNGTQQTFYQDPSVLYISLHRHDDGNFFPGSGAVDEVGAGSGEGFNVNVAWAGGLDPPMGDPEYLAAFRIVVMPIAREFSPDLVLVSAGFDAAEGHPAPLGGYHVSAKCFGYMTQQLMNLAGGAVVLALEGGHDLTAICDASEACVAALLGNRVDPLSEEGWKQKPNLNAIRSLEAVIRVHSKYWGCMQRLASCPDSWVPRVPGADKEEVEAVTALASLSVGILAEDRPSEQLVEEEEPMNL

[7] = biological target: T2, Histone deacetylase 11 (Homo sapiens) (UniProt Q96DB2); test: Inhibition of recombinant human full length HDAC11 expressed in baculovirus infected insect cells at 30 uM using HDAC class 2a substrate measured after 30 mins by fluorescence assay relative to control
T2 sequence (whole entry): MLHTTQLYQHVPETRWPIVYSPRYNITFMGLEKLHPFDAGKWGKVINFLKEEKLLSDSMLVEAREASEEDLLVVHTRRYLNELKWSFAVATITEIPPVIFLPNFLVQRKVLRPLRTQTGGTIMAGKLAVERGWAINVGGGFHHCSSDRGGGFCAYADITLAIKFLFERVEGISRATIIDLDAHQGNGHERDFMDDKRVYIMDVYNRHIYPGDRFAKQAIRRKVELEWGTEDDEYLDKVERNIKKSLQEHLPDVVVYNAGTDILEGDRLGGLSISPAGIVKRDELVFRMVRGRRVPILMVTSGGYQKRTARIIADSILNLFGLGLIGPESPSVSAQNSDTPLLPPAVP

[8] = Substrate activity at PYSOCA in human CMEC/D3 cells assessed as transporter-mediated drug uptake measured for 2 mins at 37degC in presence of varenicline; type: ADME, cell-based
[9] = biological target: T3, Histone deacetylase 8 (Homo sapiens) (UniProt Q9BY41); test: Inhibition of recombinant human full length C-terminal His-tagged HDAC8 expressed in baculovirus infected insect cells at 30 uM using HDAC class 2a substrate measured after 30 mins by fluorescence assay relative to control
T3 sequence (whole entry): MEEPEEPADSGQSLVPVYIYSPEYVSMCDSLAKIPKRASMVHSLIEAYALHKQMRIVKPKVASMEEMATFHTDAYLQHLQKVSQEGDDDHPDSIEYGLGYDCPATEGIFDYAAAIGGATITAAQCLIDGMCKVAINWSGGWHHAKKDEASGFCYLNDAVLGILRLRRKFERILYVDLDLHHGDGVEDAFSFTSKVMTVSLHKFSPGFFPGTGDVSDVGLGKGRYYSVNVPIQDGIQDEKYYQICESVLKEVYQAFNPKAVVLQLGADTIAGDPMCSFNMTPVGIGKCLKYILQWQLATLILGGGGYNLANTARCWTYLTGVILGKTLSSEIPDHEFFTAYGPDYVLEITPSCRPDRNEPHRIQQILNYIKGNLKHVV

Chain of Histone deacetylase 1 (Q13547 whole entry): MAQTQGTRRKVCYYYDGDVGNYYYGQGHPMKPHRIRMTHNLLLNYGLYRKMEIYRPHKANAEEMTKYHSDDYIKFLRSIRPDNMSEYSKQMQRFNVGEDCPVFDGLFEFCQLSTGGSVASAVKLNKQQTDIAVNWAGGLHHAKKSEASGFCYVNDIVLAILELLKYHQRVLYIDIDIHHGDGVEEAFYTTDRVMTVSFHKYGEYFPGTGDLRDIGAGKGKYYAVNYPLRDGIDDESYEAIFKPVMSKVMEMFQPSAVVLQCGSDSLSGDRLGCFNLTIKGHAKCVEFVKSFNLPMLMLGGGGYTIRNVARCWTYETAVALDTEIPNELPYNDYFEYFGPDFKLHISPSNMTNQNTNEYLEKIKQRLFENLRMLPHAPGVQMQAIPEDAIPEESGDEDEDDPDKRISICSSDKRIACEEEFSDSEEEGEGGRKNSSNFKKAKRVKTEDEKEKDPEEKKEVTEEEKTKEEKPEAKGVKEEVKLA

CL [1]: 107 µL/min
Activity [2]: Not Active
Activity [3]: Not Active
Activity [4]: Not Active
Km at 2 min (PYSOCA): 326 µM
IC50 (Histone deacetylase 1): 1.5 µM
Activity [5]: Not Active
inhibition [6]: < 10%
inhibition [7]: < 10%
Activity [8]: Not Active
inhibition [9]: < 10%
SMILES: COc1ccc(CN(CCN(C)C)c2ccc(C(=O)Nc3ccccc3N)cn2)cc1
